Published values of several laboratories.
Flap endonuclease 1: Flap endonuclease 1 (Homo sapiens, UniProt P39748)
KRAS G12D: GTPase KRas (KRAS, Homo sapiens, UniProt P01116, G12D)
CDK4: Cyclin-dependent kinase 4 (CDK4, Homo sapiens, UniProt P11802)
CHRM2: Muscarinic acetylcholine receptor M2 (CHRM2, Homo sapiens, UniProt P08172)
Chymotrypsinogen A: Chymotrypsinogen A (Bos taurus, UniProt P00766)

For CCOC(=O)CCCc1cc[c]([Sb](=[O])([OH])[OH])cc1, the IC50 was 1700 nM (Flap endonuclease 1; enzyme activity; inhibitor; with preincubation).
Cc1cc(SCc2sc(-c3ccc(C(F)(F)F)c(F)c3)nc2C)ccc1OCC(=O)O has an IC50 of 31400 nM (Thyroid hormone receptor alpha (THRA, Homo sapiens, UniProt P10827); reporter gene; antagonist; luciferase).
The IC50 of CC[C@H](C)[C@@H]1NC(=O)[C@H](Cc2ccc(-c3ccccc3)cc2)NC(=O)[C@H](CC(C)C)NC(=O)[C@@H]2CCCN2C(=O)[C@@H](NC(=O)[C@H](CCCNC(=N)N)NC(=O)[C@H](CCCNC(=N)N)NC(C)=O)CSSC[C@@H](C(=O)N[C@@H](CCCNC(=N)N)C(=O)N[C@@H](CCCNC(=N)N)C(N)=O)NC(=O)[C@H](CC2CCCCC2)NC(=O)[C@@H]2C[C@@H](OCC(=O)O)CN2C(=O)[C@H](CC(=O)O)NC(=O)[C@H](Cc2ccc(O)cc2)NC(=O)[C@H](CO)NC1=O is reported as 25 nM (KRAS G12D; enzyme activity; inhibitor; TR-FRET).
The IC50 of CCOC(=O)[C@H]1Cc2c(cc([N+](=O)[O-])cc2[N+](=O)[O-])[C@@H](O)[C@@]12C(=O)Nc1cc(Cl)ccc12 is reported as 940 nM (CDK4; cell-free assay; inhibitor; TR-FRET).
Cc1[nH]ncc1-c1cc2nc([C@@H]3CC4CCN3CC4)[nH]c(=O)c2s1 has an IC50 of 1.75 nM (Cell division cycle 7-related protein kinase (CDC7, Homo sapiens, UniProt O00311); enzyme activity; inhibitor).
For O=C(O)c1cc[c]([Sb](=[O])([OH])[OH])cc1[N+](=O)[O-], the IC50 was 660 nM (Flap endonuclease 1; enzyme activity; inhibitor; with preincubation).
CCOC(=O)[C@H]1Cc2c(cc([N+](=O)[O-])cc2[N+](=O)[O-])[C@@H](O)[C@@]12C(=O)Nc1ccc(C)cc12 gave an IC50 of 910 nM (CDK4; cell-free assay; inhibitor; TR-FRET).
With C[N+](C)(C)CC#CCOC(=O)Nc1cccc(Cl)c1 the IC50 was 330000 nM (CHRM2; ligand displacement; radioligand).
With CCOC(=O)[C@H]1Cc2c(cc([N+](=O)[O-])cc2[N+](=O)[O-])[C@@H](O)[C@@]12C(=O)Nc1cccc(Br)c12 the IC50 was 2900 nM (CDK4; cell-free assay; inhibitor; TR-FRET).
For COc1cccc(-c2nsc(=O)o2)c1, the IC50 was 2190 nM (Chymotrypsinogen A; enzyme activity; inhibitor).
For CC(C)C[C@H](NC(=O)[C@H](Cc1ccccc1)NC(=O)[C@H](Cc1ccc(O)cc1)NC(=O)CNC(=O)[C@H](CCCCN)NC(=O)[C@H](CO)NC(=O)[C@H](CCC(N)=O)NC(=O)CNC(=O)[C@@H](NC(=O)[C@H](CO)NC(=O)[C@@H]1CCCN1C(=O)[C@H](CO)NC(=O)[C@H](CCC(N)=O)NC(=O)[C@H](Cc1ccc(O)cc1)NC(=O)[C@H](CCC(=O)O)NC(=O)[C@H](C)NC(=O)[C@H](CCCCN)NC(=O)[C@@H](N)Cc1ccccc1)C(C)C)C(=O)N[C@@H](Cc1ccccc1)C(=O)N[C@@H](CCCNC(=N)N)C(=O)N1CCC[C@H]1C(=O)N[C@@H](CCCNC(=N)N)C(=O)N[C@@H](CC(N)=O)C(N)=O, the IC50 was 0.03 nM (Neuromedin-U receptor 1 (Mus musculus, UniProt O55040); ligand displacement; radioligand; cell membranes).
With CCOC(=O)[C@H]1Cc2c(cc([N+](=O)[O-])cc2[N+](=O)[O-])[C@H](O)[C@]12C(=O)Nc1ccc(Cl)cc12 the IC50 was 3900 nM (CDK4; cell-free assay; inhibitor; TR-FRET).
For CC(C)C[C@H](NC(=O)[C@H](Cc1ccccc1)NC(=O)c1cnccn1)B(O)O, the IC50 was over 33000 nM (Chymotrypsinogen A; enzyme activity; inhibitor).
The IC50 of CCOC(=O)[C@H]1Cc2c(cc([N+](=O)[O-])cc2[N+](=O)[O-])[C@H](O)[C@]12C(=O)Nc1ccc(Br)cc12 is reported as 10600 nM (CDK4; cell-free assay; inhibitor; TR-FRET).
COc1ncccc1-c1cnn2ccc(N3CCN(C(=O)OC(C)C)CC3)nc12 has an IC50 of 320 nM (Cyclin-G-associated kinase (GAK, Homo sapiens, UniProt O14976); enzyme activity; inhibitor; radiometric).
O=C1O[C@H]2[C@@H]3OC(=O)c4cc(O)c(O)c(O)c4-c4c(O)c(O)c5oc(=O)c6c(c(O)c(O)c7oc(=O)c4c5c76)-c4c(cc(O)c(O)c4O)C(=O)OC[C@H]3OC(O)[C@@H]2OC(=O)c2cc(O)c(O)c(O)c2-c2c1cc(O)c(O)c2O (mixture of isomers) has an IC50 of under 100 nM (Genome polyprotein, protease (Hepatitis C virus genotype 1b, UniProt Q9WMX2); enzyme activity; inhibitor; fluorescence).
For CN1CCC(=C2c3ccccc3CCc3cccnc32)CC1, the IC50 was 80 nM (CHRM2; calcium signal; antagonist).
CC[C@H](C)[C@@H]1NC(=O)[C@H](Cc2ccc(-c3ccccc3)cc2)NC(=O)[C@H](CC(C)C)NC(=O)[C@@H]2CCCN2C(=O)[C@@H](NC(=O)[C@H](CCCNC(=N)N)NC(=O)[C@H](CCCNC(=N)N)NC(C)=O)CSSC[C@@H](C(=O)N[C@@H](CCCNC(=N)N)C(=O)N[C@@H](CCCNC(=N)N)C(N)=O)NC(=O)[C@H](Cc2ccc(Cl)cc2)NC(=O)[C@@H]2C[C@@H](OCC(=O)O)CN2C(=O)[C@H](CC(=O)O)NC(=O)[C@H](Cc2ccc(O)cc2)NC(=O)[C@H](CO)NC1=O has an IC50 of 33 nM (KRAS G12D; enzyme activity; inhibitor; TR-FRET).
O=C(Nc1cc[c]([Sb](=[O])([OH])[OH])cc1)c1ccccc1 gave an IC50 of 12000 nM (Flap endonuclease 1; enzyme activity; inhibitor; with preincubation).
O=c1oc(-c2cccc([N+](=O)[O-])c2)ns1 has an IC50 of 3140 nM (Chymotrypsinogen A; enzyme activity; inhibitor).
The IC50 of CC[C@H](C)[C@@H]1NC(=O)[C@H](Cc2ccc(-c3ccccc3)cc2)NC(=O)[C@H](CC2CCCCC2)NC(=O)[C@@H]2[C@@H](c3ccccc3)CCN2C(=O)[C@@H](NC(=O)[C@H](CCCNC(=N)N)NC(=O)[C@H](CCCNC(=N)N)NC(C)=O)CSSC[C@@H](C(=O)N[C@@H](CCCNC(=N)N)C(=O)N[C@@H](CCCNC(=N)N)C(N)=O)NC(=O)[C@H](C(C)C)NC(=O)[C@@H]2CCCN2C(=O)[C@H](CC(=O)O)NC(=O)[C@H](Cc2ccc(O)cc2)NC(=O)[C@H](CO)NC1=O is reported as 20 nM (KRAS G12D; enzyme activity; inhibitor; TR-FRET).
The IC50 of [O]=[Sb]([OH])([OH])[c]1ccccc1 is reported as 160000 nM (Flap endonuclease 1; enzyme activity; inhibitor; fluorescence; with preincubation).
